Measurements reported in ChEMBL document CHEMBL4049461, “Double-Winged 3-Hydroxypyrimidine-2,4-diones: Potent and Selective Inhibition against HIV-1 RNase H with Significant Antiviral Activity” (J Med Chem, 2017).

Assays:
[1] = test system: Human immunodeficiency virus 1; test: Antiviral activity against HIV1 infected in CD4/CXCR4/CCR5 expressing human P4R5 cells assessed as inhibition of viral replication preincubated with cells for 24 hrs followed by viral infection measured after 48 hrs by beta-galactosidase reporter gene assay; type: functional; conditions: Human immunodeficiency virus 1, P4/R5
Outline: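 P4R5 indicator cells (CD4, CXCR4, CCR5; HIV LTR-driven β-galactosidase reporter) seeded 4 × 10³/well in DMEM/10% FBS with puromycin (1 μg/mL). Cells lysed, MUG substrate added, fluorescence β-galactosidase readout.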

[2] = Inhibition of recombinant full length HIV1 reverse transcriptase polymerase domain assessed as decrease in extension of 18 nucleotide DNA primer annealed to 100 nucleotide DNA template after 30 mins; design: species or system Human immunodeficiency virus 1
Outline: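 20 nM RT, 40 nM 18-nt primer annealed to 100-nt DNA template, and 10 μM dNTPs in 50 mM Tris pH 7.8, 50 mM NaCl, 1% DMSO, with increasing compound concentrations. Reactions started with 6 mM MgCl2, run 30 min at 37 °C, and stopped with 100 mM EDTA.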

[3] = Inhibition of recombinant full length HIV1 reverse transcriptase RNase H domain using RNA/DNA duplex substrate HTS1 assessed as reduction in internal cleavage of RNA strand by fluoresence assay; design: species or system Human immunodeficiency virus 1
Outline: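 Full-length HIV RT incubated with fluorescein/Dabcyl-labelled 18-mer RNA/DNA duplex HTS-1, which reports non-specific internal RNA cleavage, across a compound concentration series. Dose-response data fitted by nonlinear regression to logistic curves. IC50 given as mean ± SD from at least two independent experiments.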

[4] = Cytotoxicity against human P4R5 cells by MTS assay; type: cell-based
[5] = Inhibition of HIV integrase strand transfer activity expressed in Escherichia coli BL21 (DE3) using 5' biotin ATGTGGAAAATCTCTAGCA primer annealed with ACTGCTAGAGATTTTCCACAT 3' Cy5 template preincubated for 10 mins followed by primer/template addition measured after 30 mins by fluorescence assay; design: species or system Human immunodeficiency virus
Outline: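 Integrase preincubated 10 min at 25 °C with compound (final 0.13–100 μM, duplicate) in 10 mM HEPES pH 7.5, 10% glycerol, 10 mM MnCl2, 1 mM DTT, 1 μM enzyme. Biotin/Cy5 oligo duplex added; 30 min at 37 °C; EDTA quench.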

Row | Structure (SMILES) | EC50 [1] [µM] | IC50 [2] [µM] | IC50 [3] [µM] | CC50 [4] [µM] | IC50 [5] [µM]
1 | O=C(Nc1ccc(-c2ccccc2)cc1)c1c(NCc2ccccc2)[nH]c(=O)n(O)c1=O | 15 | > 10 | 0.12 | 54 | > 100
2 | Cc1ccc(NC(=O)c2c(NCc3ccccc3)[nH]c(=O)n(O)c2=O)cc1 | 7.2 | 10 | 0.019 | 53 | 34
3 | O=C(NCc1cccc(Cl)c1F)c1c(Nc2ccc(-c3ccccc3)cc2)[nH]c(=O)n(O)c1=O | – | > 10 | 0.059 | – | > 100
4 | O=C(Nc1ccc(F)cc1F)c1c(NCc2ccccc2)[nH]c(=O)n(O)c1=O | > 20 | > 10 | 0.079 | > 100 | 29
5 | O=C(Nc1ccc(-c2ccccc2)cc1)c1c(Nc2ccc(-c3ccccc3)cc2)[nH]c(=O)n(O)c1=O | – | 1.8 | 1 | – | > 100
6 | O=C(Nc1ccccc1)c1c(NCc2ccccc2)[nH]c(=O)n(O)c1=O | 6.9 | > 10 | 0.027 | 52 | > 100
7 | O=C(NCc1ccccc1)c1c(NCc2ccc(-c3ccccc3)cc2)[nH]c(=O)n(O)c1=O | > 20 | > 10 | 0.054 | – | 1.6
8 | COc1cc2ccccc2cc1/C=N/NC(=O)c1cc(O)c(O)c(O)c1 | – | 0.5 | 0.2 | – | –
9 | O=C(NCc1cc(F)ccc1F)c1c(Nc2ccc(-c3ccccc3)cc2)[nH]c(=O)n(O)c1=O | 3.7 | 9.5 | 0.05 | > 100 | > 100
10 | O=C(Nc1cccc2ccccc12)c1c(Nc2ccccc2)[nH]c(=O)n(O)c1=O | 11.4 | 7.7 | 0.018 | 76.8 | 3.2
11 | O=C(NCc1ccc(F)cc1)c1c(Nc2ccc(-c3ccccc3)cc2)[nH]c(=O)n(O)c1=O | – | > 10 | 0.047 | – | > 100
12 | O=C(NCc1ccc(-c2ccccc2)cc1)c1c(NCc2ccc(-c3ccccc3)cc2)[nH]c(=O)n(O)c1=O | > 20 | > 10 | 0.11 | > 100 | > 100
13 | O=C(Nc1ccc(-c2ccccc2)cc1)c1c(NCc2ccc(-c3ccccc3)cc2)[nH]c(=O)n(O)c1=O | > 20 | > 10 | 0.14 | – | > 100
14 | O=C(NCc1ccccc1)c1c(Nc2ccccc2)[nH]c(=O)n(O)c1=O | 0.6 | > 10 | 0.056 | > 100 | 0.23
15 | O=C(Nc1ccc(C(F)(F)F)cc1)c1c(NCc2ccccc2)[nH]c(=O)n(O)c1=O | > 20 | > 10 | 0.041 | > 100 | > 100
16 | O=C(NCc1ccc(-c2ccccc2)cc1)c1c(NCc2ccccc2)[nH]c(=O)n(O)c1=O | > 20 | > 10 | 0.038 | > 100 | > 100

Row | Structure (SMILES) | EC50 [1] [µM] | IC50 [2] [µM] | IC50 [3] [µM] | CC50 [4] [µM] | IC50 [5] [µM]
17 | O=C(NCc1ccccc1)c1c(Nc2ccc(-c3ccccc3)cc2)[nH]c(=O)n(O)c1=O | – | > 10 | 0.11 | – | 23
18 | O=C(Nc1ccc(F)cc1)c1c(Nc2ccccc2)[nH]c(=O)n(O)c1=O | 6.1 | > 10 | 0.004 | 58.4 | 3.1
19 | CCc1ccc(NC(=O)c2c(NCc3ccccc3)[nH]c(=O)n(O)c2=O)cc1 | 8.5 | 10 | 0.054 | > 100 | > 100
20 | O=C(NCc1ccccc1F)c1c(Nc2ccc(-c3ccccc3)cc2)[nH]c(=O)n(O)c1=O | – | > 10 | 0.04 | – | > 100
21 | O=C(Nc1ccc(F)cc1)c1c(NCc2ccccc2)[nH]c(=O)n(O)c1=O | > 20 | 10 | 0.019 | > 100 | 71
22 | O=C(NCc1cccc(F)c1)c1c(Nc2ccc(-c3ccccc3)cc2)[nH]c(=O)n(O)c1=O | 6.3 | > 10 | 0.049 | > 100 | > 100
23 | O=C(Nc1ccc(-c2ccc(F)cc2)cc1)c1c(Nc2ccc(-c3ccccc3)cc2)[nH]c(=O)n(O)c1=O | – | 1.6 | 0.97 | – | > 100
24 | O=C(NCc1ccccc1)c1c(NCc2ccccc2)[nH]c(=O)n(O)c1=O | 1.4 | > 10 | 0.032 | > 100 | 0.14
25 | O=C(NCc1ccc(F)cc1F)c1c(Nc2ccc(-c3ccccc3)cc2)[nH]c(=O)n(O)c1=O | 1.5 | 8.6 | 0.077 | > 100 | > 100
26 | O=C(Nc1ccc(C(F)(F)F)cc1)c1c(Nc2ccccc2)[nH]c(=O)n(O)c1=O | 3.5 | 8.1 | 0.038 | > 100 | 9.5
27 | O=C(Nc1ccccc1)c1c(Nc2ccccc2)[nH]c(=O)n(O)c1=O | 6.6 | > 10 | 0.016 | > 100 | 1.5
28 | O=C(Nc1ccccc1)c1c(NCc2ccc(-c3ccccc3)cc2)[nH]c(=O)n(O)c1=O | > 20 | > 10 | 0.047 | – | > 100
29 | COc1ccc(-c2ccc(NC(=O)c3c(Nc4ccc(-c5ccccc5)cc4)[nH]c(=O)n(O)c3=O)cc2)cc1 | – | 1.4 | 1.2 | – | > 100
30 | Cc1ccc(NC(=O)c2c(Nc3ccccc3)[nH]c(=O)n(O)c2=O)cc1 | 4.5 | > 10 | 0.03 | > 100 | 2.6
31 | O=C(Nc1cccc2ccccc12)c1c(NCc2ccccc2)[nH]c(=O)n(O)c1=O | > 20 | > 10 | 0.057 | > 100 | 21
